# The list is not random: actives were taken first. Their share in the collection is about 1.9%.
# TbMetRS inhib = blocks T. brucei methionyl-tRNA synthetase activity | inhibition, % at 11.9 µM | AID 624268 | 360,000 tested, 0.4% active | purified T. brucei MetRS, ATP depletion, Kinase-Glo luminescence;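 active means inhibition above a per-plate cutoff of the control wells' mean inhibition plus 3 SD, cut at about 5.5% in these data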;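 further: 0% = DMSO wells median and 100% = median of wells with control inhibitor compound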
#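 Material: parasite MetRS enzyme / Replication: singlicate, one well per compound / Signal: luminescence of leftover ATP / Schedule: 2 h aminoacylation at 25 °C after 15 min preincubation / Medium: HEPES-MgCl2-KCl buffer plus DTT, spermine, BSA, pyrophosphatase / Doses: 11.9 µM single point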
# NadD block = NadD (S. aureus) enzyme inhibition | purified NadD enzyme, colorimetric absorbance read-out | inhibition, % at 20 µM | 360,000 tested, 0.78% active | AID 602399; in the data active means inhibition above about 26%
# Rce1 inh = blocks yeast Ras-converting enzyme; yeast membranes, quenched prenylated peptide cleavage fluorescence; calls only; 290,000 tested, 0.27% active;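 active means fall in fluorescence gain of 50% or more versus controls, with final raw signal at or below 3038400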;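 further: plate controls were neutral control wells for no effect and wells lacking membranes for full effect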
# HCV core dimer = HCV core protein dimerization inhibition. 300,000 tested, 0.33% active. TR-FRET GST/Flag-core106 dimerization, 1536-well. inhibition, % at 5 µM;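 active means inhibition above the mean of all tested compounds plus 3 SD, set per screening campaign, cut at about 45% in these data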
#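 test system = GST/Flag-tagged HCV core106 proteins | probe or stimulus = Eu donor and XL665 acceptor anti-tag antibodies | times = compound-protein-antibody incubation 4 h at 22.5 °C | signal = TR-FRET, excitation 340 nm, emission 617 and 671 nm | measure = percent inhibition of core106 dimerization signal | controls = wells lacking GST-core106 and wells with excess unlabelled core106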
# DSG3 Ab inh = human desmoglein-3 autoantibody binding inhibition | P32926 | DSG3-coupled beads, scFv-anti-DSG3-GFP binding, flow cytometry; stronger effect = lower value | binding (percent of control), % at 10 µM | 310,000 tested, 0.48% active | AID 588358;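 active means binding more than 3 SD below its plate's average and above zero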;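 further: hits lower antibody fragment binding to DSG3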
# Target sequence (P32926 whole entry, looked up, the tested form may be a part): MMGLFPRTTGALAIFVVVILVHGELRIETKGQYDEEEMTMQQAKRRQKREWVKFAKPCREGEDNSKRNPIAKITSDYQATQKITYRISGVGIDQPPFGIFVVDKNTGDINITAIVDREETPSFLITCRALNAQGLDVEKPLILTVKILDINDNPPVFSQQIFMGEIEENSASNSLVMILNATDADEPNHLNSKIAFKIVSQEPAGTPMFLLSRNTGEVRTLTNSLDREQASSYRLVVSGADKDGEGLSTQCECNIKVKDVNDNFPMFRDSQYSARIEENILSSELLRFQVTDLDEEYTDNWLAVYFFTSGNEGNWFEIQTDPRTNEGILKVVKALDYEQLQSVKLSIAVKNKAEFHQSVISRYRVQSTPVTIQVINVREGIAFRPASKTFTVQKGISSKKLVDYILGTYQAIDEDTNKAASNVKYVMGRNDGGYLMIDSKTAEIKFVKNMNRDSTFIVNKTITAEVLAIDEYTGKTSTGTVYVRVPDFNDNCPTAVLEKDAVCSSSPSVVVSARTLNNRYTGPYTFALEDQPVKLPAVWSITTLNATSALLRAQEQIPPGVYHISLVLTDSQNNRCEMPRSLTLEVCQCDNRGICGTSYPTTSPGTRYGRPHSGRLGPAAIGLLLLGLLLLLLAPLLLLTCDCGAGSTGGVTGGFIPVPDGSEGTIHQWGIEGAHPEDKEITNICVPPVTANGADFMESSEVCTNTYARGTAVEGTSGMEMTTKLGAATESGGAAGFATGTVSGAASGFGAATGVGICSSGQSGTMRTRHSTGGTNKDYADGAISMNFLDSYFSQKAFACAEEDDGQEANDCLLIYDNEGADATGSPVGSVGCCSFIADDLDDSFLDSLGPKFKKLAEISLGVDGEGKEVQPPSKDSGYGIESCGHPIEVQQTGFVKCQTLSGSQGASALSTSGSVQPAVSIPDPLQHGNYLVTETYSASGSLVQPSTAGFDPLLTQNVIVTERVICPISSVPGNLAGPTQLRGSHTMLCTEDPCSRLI
# NadD inh conf = confirmation of Staphylococcus aureus NadD inhibitors; shares compounds with NadD block; purified S. aureus NadD, colorimetric enzyme assay; inhibition, % at 20 µM; 2,000 tested, 13% active; AID 624309; in the data active means inhibition mostly above about 42%, no sharp cut-off; inactive means mostly below about 42%
# Starred values were filed as active, the others as inactive; i = inactive; . = no result shown.
SMILES,TbMetRS inhib,NadD block,Rce1 inh,HCV core dimer,DSG3 Ab inh,NadD inh conf
S=c1[nH]c2ccc3ccccc3c2[nH]1,0,3,i,-9,99,.
CN1CCN(NC(=O)c2cc(-c3ccc(Br)s3)nc3ccccc23)CC1,0,2,i,-28,.,.
Cc1ccc(S(=O)(=O)Nc2ccc(Nc3nccn4c(-c5ccc6ccccc6c5)cnc34)cc2)cc1,0,41*,.,.,.,53*
COc1cc2c(cc1O)C(Cc1ccc(O)cc1)[N+](C)([O-])CC2 (configuration not stated),0,-2,i,4,105,.
COc1ccc(C(C(=O)NCc2ccccc2)n2c(-c3ccncc3)nc3ccccc32)cc1 (configuration not stated),-1,.,.,.,.,.
CCc1nnc(NC(=O)c2cc(-c3ccco3)nc3ccccc23)s1,0,81*,i,73*,.,44
COc1ccc2[nH]c(=O)c(CN(Cc3nnnn3Cc3ccco3)C3CCCCC3)cc2c1,-1,8,i,19,103,.
CNC(=O)COC(=O)COc1ccc2c(C)cc(=O)oc2c1,0,-2,i,-6,95,.
CC(C)N(C(=O)CSc1nnc(-c2cc3ccccc3cc2O)n1Cc1ccco1)C(C)C,0,-3,i,6,93,.
COc1ccc(Cl)cc1NC(=O)C(C)OC(=O)c1ccc(NS(=O)(=O)c2ccc3[nH]c(=O)[nH]c3c2)cc1 (configuration not stated),0,36*,i,12,126,31
CCN1CCN(C(=O)COCc2cc(-c3ccc4c(c3)OCO4)on2)CC1,0,-2,i,-8,101,.
OC(CN1CCOCC1)(c1ccccc1)c1ccccn1 (configuration not stated),0,-2,i,-11,99,.
CC(C)(C)c1ccc(C(O)c2ncc(-c3ccc4ccccc4c3)[nH]2)cc1 (configuration not stated),0,27,.,.,.,.
Cc1nn(Cc2c(Cl)cccc2Cl)c(C)c1NC(=O)c1cnn2c(C(F)F)cc(-c3ccccc3)nc12,0,43*,i,23,94,1
Cc1cc(C)cc(NC(=O)C(OC(=O)c2cccs2)c2ccccc2)c1 (configuration not stated),1,-12,i,7,98,.
Cc1ccc(C2C3=C(CC(C)(C)CC3=O)Nc3n[nH]c(C)c32)cc1 (configuration not stated),-1,-5,i,-1,97,.
NC(=O)[C@H]1CC2(CC(c3cccc(NC(=O)COc4ccc(Cl)cc4)c3)=NO2)CN1C(=O)Cc1ccc([N+](=O)[O-])cc1 (some centres not stated),0,33*,i,13,93,29
Cc1cc(N2CCN(c3nc(-c4ccc([N+](=O)[O-])cc4)cs3)CC2)c2ccccc2n1,-1,28*,i,14,105,-13
COc1ccc(NC(=O)C(NS(=O)(=O)c2cccs2)C(C)C)cc1Cl (configuration not stated),0,-5,i,0,90,.
Cc1ccc(-n2nc3c(c2NC(=O)c2ccc(Br)o2)CSC3)c(C)c1,0,85*,i,17,86,62*
COc1ccc(Sc2ccccc2CN(C)C)cc1OC,-1,-5,i,2,105,.
CCC1(C)Cc2c(sc3nc(SCC(=O)c4ccccc4)[nH]c(=O)c23)CO1 (configuration not stated),-1,-2,i,4,109,.
COC(=O)c1ccc(N2C(c3ccsc3)=Cc3cc4c(cc3C2CC(=O)c2ccco2)OCO4)cc1 (configuration not stated),0,31*,.,.,.,16
COc1cc2cc(Oc3ccc4ccc(=O)oc4c3)c(=O)oc2cc1OC(=O)/C=C/c1ccccc1,0,32*,i,12,92,10
COc1ccc(-c2nn(-c3ccccc3)cc2/C=N/NC(=O)c2cccc(S(=O)(=O)Nc3ccccc3OC)c2)cc1,0,45*,i,37,83*,31
SMILES,TbMetRS inhib,NadD block,Rce1 inh,HCV core dimer,DSG3 Ab inh,NadD inh conf
CCCSC1=N/C(=C\C=C\c2ccco2)C(=O)S1,0,40*,i,44,85,24
Cc1ccc(S(=O)(=O)Nc2ccccc2F)cc1C(=O)N1CCN(c2ccccc2O)CC1,0,0,.,.,104,.
COc1ccc(OC)c(S(=O)(=O)CC(=O)c2cc3ccc(OC)cc3oc2=O)c1,0,36*,i,62*,.,27
Cc1ccccc1OCC(=O)N/N=C/c1ccc(Sc2nc3ccccc3s2)o1,0,14,i,12,.,.
COc1ccc(C(=O)c2sc(Nc3cccc(OC)c3)c(C(=O)Nc3cccc(C)c3C)c2N)cc1,-2,36*,i,22,84,-11
Cc1sc(NC(=O)Cc2ccc3c(c2)OCO3)nc1-c1ccc2c(c1)CCN2C(=O)c1cccc(F)c1,-1,34*,i,28,93,20
COC(=O)c1sc(-c2ccc(C(C)(C)C)cc2)cc1NC(=O)COCC(=O)O,0,-8,i,23,99,.
O=C(c1ccc(-n2cncn2)c([N+](=O)[O-])c1)N1CCN(S(=O)(=O)c2ccc(Cl)cc2)CC1,3,4,i,-1,104,.
N#Cc1c(N2CCN(c3ccc(F)cc3)CC2)nc(N)c2c(N)nc3c(c12)CC(=O)N3C1CC1,0,44*,.,.,89,15
O=C(Nn1c(O)c(C=C2N=c3ccccc3=N2)sc1=S)c1cccc(Cl)c1,2,11,i,-11,88,.
CN(c1ccc(OC(=O)c2ccc(-n3cncn3)c([N+](=O)[O-])c2)cc1)S(=O)(=O)c1ccccc1,5,1,.,.,.,.
CCOC(=O)c1sc2nc3c(SCC(=O)O)cc(C(=O)c4cc(F)ccc4O)cn3c(=O)c2c1C,-1,33*,i,21,107,34
COc1ccc(-c2csc3nc(-c4ccccc4)oc(=O)c23)cc1OC,-1,-18,i,2,.,.
O=C(O)c1ccccc1-c1ccc(C=c2sc3nc4cc(Br)cnc4n3c2=O)o1,0,59*,.,.,.,43
Cc1cccc(N2CCN(C(=O)CCCCCn3c(=S)[nH]c4ccc(N5CCOCC5)cc4c3=O)CC2)c1C,-1,46*,i,29,.,6
Cc1cc2nc(/C=C/c3nc4cc(C)c(C)cc4[nH]3)[nH]c2cc1C,0,31*,i,5,96,-17
Cn1c(NC(=O)c2ccccc2Br)cc(=O)n(C)c1=O,-1,2,i,3,100,.
O=C(O)c1ccc(N/N=C/C=C/c2ccccc2[N+](=O)[O-])cc1,-1,-9,i,-16,88,.
C#CCOCCOCCOCCNc1nc(N2CCN(C(=O)CCCCCCCCCCNC(=O)[C@@H](CCSC)n3cc(CCO)nn3)CC2)nc(N2CCN(C(=O)CCCCCCCCCCNC(=O)[C@H](CCC(=O)O)n3cc(CCCCCN)nn3)CC2)n1,0,41*,.,-9,106,48*

# Compound activity deposited in PubChem BioAssay by several laboratories.
